For 26 compounds, IC50 and Activity results are on record in ChEMBL document CHEMBL1141689, “Synthesis and biological evaluation of 2-amino-3-(3',4',5'-trimethoxybenzoyl)-6-substituted-4,5,6,7-tetrahydrothieno[2,3-c]pyridine derivatives as antimitotic agents and inhibitors of tubulin polymerization” (Bioorg Med Chem Lett, 2008).

Experiment [1] relates to L1210. As to the kind of experiment: Antiproliferative activity against mouse L1210 cells. It counts as functional, cell-based.
For experiment [2], the system named is FM3A. As to the kind of experiment: Antiproliferative activity against mouse FM3A cells. The format is functional, cell-based.
The nature of experiment [3]: Antiproliferative activity against human Molt4/C8 cells. The format is functional, cell-based. As to conditions: MOLT-4.
Experiment [4] deals with CCRF-CEM. As to the kind of experiment: Antiproliferative activity against human CEM cells. The format is cell-based.
Experiment [5] is filed under the species Bos taurus. As to the kind of experiment: Displacement of [3H]colchicine from bovine brain tubulin at 1 uM. In general terms: Loss of bound radioactivity is the signal in a displacement assay; it reports binding, not function.
The species named for experiment [6] is Bos taurus. As to the kind of experiment: Displacement of [3H]colchicine from bovine brain tubulin at 5 uM.
Experiment [7] can be described thus: Inhibition of tubulin polymerization.
Experiment [8] has as its system K562. As to the kind of experiment: Cell cycle arrest in human K562 cells assessed as accumulation at G0/G1 phase at 70 nM after 24 hrs using propidium iodide staining by flow cytometry. The format is functional. In general terms: A flow cytometer gives signals particle by particle.
Experiment [9] relates to K562. As to the kind of experiment: Cell cycle arrest in human K562 cells assessed as accumulation at S phase at 70 nM after 24 hrs using propidium iodide staining by flow cytometry. The format is functional.
For experiment [10], the system named is K562. As to the kind of experiment: Cell cycle arrest in human K562 cells assessed as accumulation at G2/M phase at 70 nM after 24 hrs using propidium iodide staining by flow cytometry. It counts as functional.
Experiment [11] deals with K562. As to the kind of experiment: Cell cycle arrest in human K562 cells assessed as accumulation at sub G0/G1 phase at 70 nM after 24 hrs using propidium iodide staining by flow cytometry. The format is functional.
For experiment [12], the system named is K562. As to the kind of experiment: Cell cycle arrest in human K562 cells assessed as accumulation at G0/G1 phase at 80 nM after 24 hrs using propidium iodide staining by flow cytometry. The format is functional. A digest of the protocol:
(§1)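 K562 leukaemia cells were cultured 24 h with compound or without compound as a control, then washed once in ice-cold PBS. They were resuspended at 1 × 10^6/mL in hypotonic propidium iodide (50 μg/mL) in 0.1% sodium citrate with 0.03% (v/v) Nonidet P-40 and incubated 30 min. DNA content was read by flow cytometry as single-parameter histograms, and cell-cycle phase distribution was modelled from them.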

In experiment [13] the test system is K562. As to the kind of experiment: Cell cycle arrest in human K562 cells assessed as accumulation at S phase at 80 nM after 24 hrs using propidium iodide staining by flow cytometry. It counts as functional. Summed up:
as §1

Experiment [14] concerns K562. As to the kind of experiment: Cell cycle arrest in human K562 cells assessed as accumulation at G2/M phase at 80 nM after 24 hrs using propidium iodide staining by flow cytometry. The format is functional. A digest of the protocol: as §1
The test system of experiment [15] is K562. As to the kind of experiment: Cell cycle arrest in human K562 cells assessed as accumulation at sub G0/G1 phase at 80 nM after 24 hrs using propidium iodide staining by flow cytometry. It counts as functional. A digest of the protocol:
as §1

Experiment [16] concerns K562. As to the kind of experiment: Cell cycle arrest in human K562 cells assessed as accumulation at G0/G1 phase at 500 nM after 24 hrs using propidium iodide staining by flow cytometry. The format is functional. A digest of the protocol: as §1
Experiment [17] concerns K562. As to the kind of experiment: Cell cycle arrest in human K562 cells assessed as accumulation at S phase at 500 nM after 24 hrs using propidium iodide staining by flow cytometry. The format is functional. A digest of the protocol:
as §1

Experiment [18] concerns K562. As to the kind of experiment: Cell cycle arrest in human K562 cells assessed as accumulation at G2/M phase at 500 nM after 24 hrs using propidium iodide staining by flow cytometry. The format is functional. A digest of the protocol: as §1
Experiment [19] relates to K562. As to the kind of experiment: Cell cycle arrest in human K562 cells assessed as accumulation at sub G0/G1 phase at 500 nM after 24 hrs using propidium iodide staining by flow cytometry. The format is functional. A digest of the protocol:
as §1

In the case of `COc1cc(C(=O)c2c(N)sc3c2CCN(Cc2ccccc2)C3)cc(OC)c1OC`, the IC50 in experiment [1], in experiment [2], in experiment [3] and in experiment [4] was over 10 µM each time.

Turning to `COc1cc(C(=O)c2c(N)sc3c2CCN(C(=O)Nc2ccccc2)C3)cc(OC)c1OC`, the IC50 in experiment [1], in experiment [2], in experiment [3] and in experiment [4] was over 10 µM in each case.

In the case of `CCNC(=S)N1CCc2c(sc(N)c2C(=O)c2cc(OC)c(OC)c(OC)c2)C1`, the IC50 in [1] was 6.8 µM; in [2] it was 6.9 µM; in experiment [3], 4.8 µM; in [4], 6.7 µM.

For `COc1cc(C(=O)c2c(N)sc3c2CCN(C(C)=O)C3)cc(OC)c1OC`, the IC50 was found to be 3.9 µM in [1], 1.2 µM in [2], 1.1 µM in experiment [3] and 1.4 µM in experiment [4].

With `COc1cc(C(=O)c2c(N)sc3c2CCN(C(=O)NCc2ccccc2)C3)cc(OC)c1OC`, the IC50 in experiment [1], in experiment [2], in [3] and in experiment [4] was over 10 µM each time.

In [3], `COc1ccc(/C=C\c2cc(OC)c(OC)c(OC)c2)cc1O` [COMBRETASTATIN A4] came in with an IC50 of 0.0016 µM. The Activity in experiment [5] stood at 90%; in experiment [6] it was 99%.

On to `COC(=O)N1CCc2c(sc(N)c2C(=O)c2cc(OC)c(OC)c(OC)c2)C1`, for which the concentration for half-maximal inhibition (IC50) in experiment [1] is 0.025 µM; in experiment [2], 0.046 µM; in experiment [3], 0.045 µM; in [4], 0.09 µM; in experiment [7], 0.6 µM. Also, the Activity in experiment [5] amounted to 71%; in experiment [6] it was 84%; in experiment [8] it was 34%; in experiment [9], 33%; in [10] it was 33%; in experiment [11], 11%.

Regarding `COc1cc(C(=O)c2c(N)sc3c2CCN(C(=O)NCc2ccc(F)cc2)C3)cc(OC)c1OC`, the IC50 in experiment [1], in experiment [2], in experiment [3] and in experiment [4] was over 10 µM each time.

As to `CCN1CCc2c(sc(N)c2C(=O)c2cc(OC)c(OC)c(OC)c2)C1`, the IC50 in [1] worked out at 2.1 µM; in experiment [2] it was 1.9 µM; in [3] it was 1.8 µM; in [4], 1.7 µM.

For the compound `COc1cc(C(=O)c2c(N)sc3ccccc23)cc(OC)c1OC`, the IC50 in [1] was found to be 0.09 µM; in [2] it was 0.1 µM; in [3], 0.073 µM; in experiment [4] it was 0.074 µM; in experiment [7], 1.9 µM. For the same compound, the Activity in [5] was 25%; in [6] it was 71%.

As to `COc1cc(C(=O)c2c(N)sc3c2CCN(C(=O)OCC(C)C)C3)cc(OC)c1OC`, the IC50 in experiment [1], in experiment [2], in [3] and in experiment [4] was over 10 µM throughout.

Consider `COc1cc(C(=O)c2c(N)sc3c2CCN(C(=S)NC(C)C)C3)cc(OC)c1OC`, for which the IC50 in [1], in [2], in experiment [3] and in experiment [4] was over 10 µM each time.

Take `COc1cc(C(=O)c2c(N)sc3c2CCN(C(=O)Oc2ccccc2)C3)cc(OC)c1OC`: the IC50 in experiment [1], in experiment [2], in [3] and in experiment [4] was over 10 µM each time.

For `CCOC(=O)N1CCc2c(sc(N)c2C(=O)c2cc(OC)c(OC)c(OC)c2)C1`, the IC50 was found to be 0.095 µM in [1]; 0.057 µM in [2]; 0.29 µM in experiment [3]; 0.44 µM in experiment [4]; 0.6 µM in experiment [7]. Besides, the Activity in [5] stood at 67%; in [6], 82%; in experiment [12] it was 30%; in experiment [13], 30%; in [14], 40%; in experiment [15], 10%.

In the case of `COc1cc(C(=O)c2c(N)sc3c2CCN(C(=S)NC(C)(C)C)C3)cc(OC)c1OC`, the IC50 in experiment [1], in experiment [2], in experiment [3] and in experiment [4] was over 10 µM throughout.

As to `COc1cc(C(=O)c2c(N)sc3c2CCN(C(=O)NC(C)C)C3)cc(OC)c1OC`, the IC50 in [1], in experiment [2], in experiment [3] and in experiment [4] was over 10 µM in each case.

With `COc1cc(C(=O)c2c(N)sc3c2CCN(C(=O)OC(C)(C)C)C3)cc(OC)c1OC`, the IC50 in experiment [1], in experiment [2], in [3] and in experiment [4] was over 10 µM in each case.

Turning to `COc1cc(C(=O)c2c(N)sc3c2CCN(C(=O)OCc2ccccc2)C3)cc(OC)c1OC`, the IC50 in experiment [1] was over 10 µM; in experiment [2], over 10 µM; in [3] it was 7.5 µM; in experiment [4] it was 8.3 µM.

In the case of `COc1cc(C(=O)c2c(N)sc3c2CCN(C(=O)NC2CCCCC2)C3)cc(OC)c1OC`, the IC50 in [1], in experiment [2], in experiment [3] and in experiment [4] was over 10 µM each time.

On to `CCCOC(=O)N1CCc2c(sc(N)c2C(=O)c2cc(OC)c(OC)c(OC)c2)C1`, for which the IC50 in [1] is 1.1 µM; in experiment [2], 1.4 µM; in [3], 0.47 µM; in experiment [4], 1.2 µM.

As for `COc1cc(C(=O)c2c(N)sc3cnccc23)cc(OC)c1OC`, the IC50 was found to be 0.37 µM in experiment [1], 0.4 µM in experiment [2], 0.34 µM in experiment [3] and 1 µM in experiment [4]. Moreover, the Activity in experiment [6] worked out at 27%; in [16], 19%; in experiment [17], 27%; in experiment [18], 54%; in [19], 14%.

Turning to `CCCCNC(=O)N1CCc2c(sc(N)c2C(=O)c2cc(OC)c(OC)c(OC)c2)C1`, the IC50 in [1], in experiment [2], in [3] and in experiment [4] was over 10 µM in each case.

As for `COc1cc(C(=O)c2c(N)sc3c2CCN(C(=S)NC2CCCCC2)C3)cc(OC)c1OC`, the results for the IC50 in experiment [1], in [2] and in experiment [3] were 1.1 µM, 1.4 µM and 0.75 µM, respectively.

On to `COc1cc(C(=O)c2c(N)sc3c2CCN(C)C3)cc(OC)c1OC`, for which the IC50 in [1], in experiment [2], in experiment [3] and in experiment [4] was over 10 µM throughout.

For the compound `CCCN1CCc2c(sc(N)c2C(=O)c2cc(OC)c(OC)c(OC)c2)C1`, the IC50 in [1], in experiment [2], in experiment [3] and in experiment [4] was over 10 µM throughout.

As to `CNC(=S)N1CCc2c(sc(N)c2C(=O)c2cc(OC)c(OC)c(OC)c2)C1`, the IC50 in experiment [1] turned out to be 4.9 µM; in [2], 2.8 µM; in experiment [3], 1.6 µM; in [4], 1.8 µM.

One may read the IC50 as the concentration that inhibits the measured activity by half. The low end stands for higher potency, the high end for lower potency.
